Results from ChEMBL document CHEMBL1136635, “Modification of the N-terminus of peptidomimetic protein tyrosine phosphatase 1B (PTP1B) inhibitors: identification of analogues with cellular activity” (Bioorg Med Chem Lett, 2003).

Biological target: Receptor-type tyrosine-protein phosphatase F (Homo sapiens) (UniProt P10586)
Assay: Inhibitory activity against phosphatase (LAR) at a concentration of 100 uM
Summary of the method: (§1)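 Purified recombinant human enzyme constructs; PTP1B is a C-terminally truncated soluble form, tested alongside LAR and SHP-2. Activity is read as the initial rate of p-nitrophenyl phosphate (pNPP) hydrolysis and reported as percent inhibition. PTP1B is tested at 100, 10 and 1 µM, or 10 and 1 µM in the salicylate series; LAR and SHP-2 at 100 µM.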

Sequence of Receptor-type tyrosine-protein phosphatase F (Homo sapiens) (P10586 whole entry): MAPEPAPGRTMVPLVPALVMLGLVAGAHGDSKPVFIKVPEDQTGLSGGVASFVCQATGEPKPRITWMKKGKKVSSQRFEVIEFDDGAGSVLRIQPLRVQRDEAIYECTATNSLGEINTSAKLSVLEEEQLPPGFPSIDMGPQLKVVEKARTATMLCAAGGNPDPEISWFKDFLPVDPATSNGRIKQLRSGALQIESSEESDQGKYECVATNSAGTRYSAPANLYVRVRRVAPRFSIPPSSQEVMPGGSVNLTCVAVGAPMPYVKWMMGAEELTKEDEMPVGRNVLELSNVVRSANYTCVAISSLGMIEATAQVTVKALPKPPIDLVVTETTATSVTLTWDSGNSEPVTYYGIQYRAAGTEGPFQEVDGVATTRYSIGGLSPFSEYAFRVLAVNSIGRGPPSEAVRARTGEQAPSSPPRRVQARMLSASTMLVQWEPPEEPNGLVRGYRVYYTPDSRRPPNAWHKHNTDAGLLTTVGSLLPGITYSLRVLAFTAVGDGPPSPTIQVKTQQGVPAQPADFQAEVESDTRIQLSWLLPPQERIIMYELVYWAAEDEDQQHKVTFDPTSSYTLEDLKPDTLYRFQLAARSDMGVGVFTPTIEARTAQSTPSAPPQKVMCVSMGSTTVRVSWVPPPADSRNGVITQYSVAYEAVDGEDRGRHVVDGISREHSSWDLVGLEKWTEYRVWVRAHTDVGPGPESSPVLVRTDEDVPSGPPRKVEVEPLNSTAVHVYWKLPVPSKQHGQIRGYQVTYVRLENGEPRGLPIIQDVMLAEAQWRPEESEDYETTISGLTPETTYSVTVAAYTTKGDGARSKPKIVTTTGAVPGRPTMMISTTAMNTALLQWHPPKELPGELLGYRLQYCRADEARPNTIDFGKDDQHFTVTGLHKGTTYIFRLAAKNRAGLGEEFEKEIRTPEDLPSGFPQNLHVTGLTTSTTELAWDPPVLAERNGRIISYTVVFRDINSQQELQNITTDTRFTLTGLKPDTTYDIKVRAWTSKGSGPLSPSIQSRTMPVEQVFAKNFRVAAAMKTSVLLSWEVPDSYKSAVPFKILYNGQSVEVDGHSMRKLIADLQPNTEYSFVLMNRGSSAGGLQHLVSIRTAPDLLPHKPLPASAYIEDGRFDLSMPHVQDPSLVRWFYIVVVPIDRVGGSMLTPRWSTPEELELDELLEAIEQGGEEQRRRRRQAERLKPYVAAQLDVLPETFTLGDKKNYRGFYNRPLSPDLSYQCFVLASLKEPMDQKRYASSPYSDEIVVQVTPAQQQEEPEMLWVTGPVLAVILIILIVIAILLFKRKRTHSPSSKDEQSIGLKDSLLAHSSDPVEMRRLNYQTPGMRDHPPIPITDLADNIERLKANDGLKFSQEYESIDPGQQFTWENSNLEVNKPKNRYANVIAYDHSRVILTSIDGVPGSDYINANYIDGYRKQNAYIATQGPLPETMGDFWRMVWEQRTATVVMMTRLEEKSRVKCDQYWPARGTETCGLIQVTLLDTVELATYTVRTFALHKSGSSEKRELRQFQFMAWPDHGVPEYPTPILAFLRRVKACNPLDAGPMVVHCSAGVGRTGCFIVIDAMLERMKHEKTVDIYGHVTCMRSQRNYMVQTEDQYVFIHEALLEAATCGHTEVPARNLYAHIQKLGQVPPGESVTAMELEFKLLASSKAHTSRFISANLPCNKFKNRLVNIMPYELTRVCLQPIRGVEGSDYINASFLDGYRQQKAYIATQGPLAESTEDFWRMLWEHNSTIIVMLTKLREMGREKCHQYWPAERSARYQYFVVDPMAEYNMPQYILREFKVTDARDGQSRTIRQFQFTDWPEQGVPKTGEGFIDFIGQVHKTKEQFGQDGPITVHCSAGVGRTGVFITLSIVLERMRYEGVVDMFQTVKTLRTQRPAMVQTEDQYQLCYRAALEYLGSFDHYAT

Structure (SMILES)	inhibition [%]
CCCCCNC(=O)[C@H](Cc1ccc(OC(C(=O)O)C(=O)O)cc1)NC(=O)[C@H](C)NC(=O)OC(C)(C)C	0
CCCCCNC(=O)[C@H](Cc1ccc(OCC(=O)O)c(C(=O)O)c1)NC(=O)[C@H](Cc1ccccc1)NC(=O)Cn1nnnc1S	0
CCCCCNC(=O)[C@H](Cc1ccc(OCC(=O)O)c(C(=O)O)c1)NC(=O)[C@H](Cc1ccccc1)NC(=O)CCc1ccccc1	0
CCCCCCCCCCCCCCCCCC(=O)N[C@@H](Cc1ccccc1)C(=O)N[C@@H](Cc1ccc(OCC(=O)O)c(C(=O)O)c1)C(=O)NCCCCC	0
CCCCCNC(=O)[C@H](Cc1ccc(OCC(=O)O)c(C(=O)O)c1)NC(=O)[C@H](Cc1ccccc1)NC(=O)Cc1ccc(OC)cc1	5
CCCCCNC(=O)[C@H](Cc1ccc(OC(C(=O)O)C(=O)O)cc1)NC(=O)[C@H](Cc1ccccc1)NS(=O)(=O)Cc1ccccc1	6

Test system: not listed separately
Assay: Uptake of 2-DOG (2-deoxyglucose) into L6 myocytes in the presence of half-maximal concentration of insulin at 100 uM
Assay type: functional, Rattus norvegicus
Summary of the method: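 L6 myotubes are exposed to compound at 100 µM with 10 nM insulin, a dose eliciting about 50% of maximal uptake. The initial rate of 2-[3H]deoxyglucose uptake is measured, with L-[14C]glucose marking extracellular space, and normalized to recovered lysate protein. Net insulin-dependent transport with inhibitor is expressed as a percent of that without inhibitor.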

Structure (SMILES)	Control Uptake [%]
CCCCCNC(=O)[C@H](Cc1ccc(OC(C(=O)O)C(=O)O)cc1)NC(=O)[C@H](C)NC(=O)OC(C)(C)C	88
CCCCCNC(=O)[C@H](Cc1ccc(OCC(=O)O)c(C(=O)O)c1)NC(=O)[C@H](Cc1ccccc1)NC(=O)Cn1nnnc1S	89
CCCCCNC(=O)[C@H](Cc1ccc(OCC(=O)O)c(C(=O)O)c1)NC(=O)[C@H](Cc1ccccc1)NC(=O)CCc1ccccc1	136
CCCCCNC(=O)[C@H](Cc1ccc(OCC(=O)O)c(C(=O)O)c1)NC(=O)[C@H](Cc1ccccc1)NC(=O)Cc1ccc(OC)cc1	141
CCCCCNC(=O)[C@H](Cc1ccc(OC(C(=O)O)C(=O)O)cc1)NC(=O)[C@H](Cc1ccccc1)NS(=O)(=O)Cc1ccccc1	98

Biological target: T1, Tyrosine-protein phosphatase non-receptor type 11 (Homo sapiens) (UniProt Q06124)
T1 sequence (whole entry): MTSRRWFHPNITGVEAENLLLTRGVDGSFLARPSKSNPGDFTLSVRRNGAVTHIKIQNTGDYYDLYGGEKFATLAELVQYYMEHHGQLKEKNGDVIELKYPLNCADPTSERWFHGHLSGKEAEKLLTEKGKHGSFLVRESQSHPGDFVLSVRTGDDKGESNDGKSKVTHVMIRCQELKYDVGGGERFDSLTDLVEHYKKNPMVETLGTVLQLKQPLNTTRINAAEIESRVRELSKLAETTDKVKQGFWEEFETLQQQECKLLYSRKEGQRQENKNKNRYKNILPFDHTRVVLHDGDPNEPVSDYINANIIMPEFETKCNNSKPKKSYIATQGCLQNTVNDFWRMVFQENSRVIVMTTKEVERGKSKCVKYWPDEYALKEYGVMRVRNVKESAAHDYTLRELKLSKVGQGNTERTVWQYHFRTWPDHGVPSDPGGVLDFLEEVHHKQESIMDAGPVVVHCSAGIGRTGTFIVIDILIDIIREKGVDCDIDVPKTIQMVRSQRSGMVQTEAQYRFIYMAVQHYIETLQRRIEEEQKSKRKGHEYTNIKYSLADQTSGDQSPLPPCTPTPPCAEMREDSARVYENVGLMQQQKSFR
Assay: Inhibition of recombinant human phosphatase (SHP-2) at a concentration of 100 uM
Summary of the method: as §1

Structure (SMILES)	inhibition [%]
CCCCCNC(=O)[C@H](Cc1ccc(OC(C(=O)O)C(=O)O)cc1)NC(=O)[C@H](C)NC(=O)OC(C)(C)C	3
CCCCCNC(=O)[C@H](Cc1ccc(OCC(=O)O)c(C(=O)O)c1)NC(=O)[C@H](Cc1ccccc1)NC(=O)Cn1nnnc1S	10
CCCCCNC(=O)[C@H](Cc1ccc(OCC(=O)O)c(C(=O)O)c1)NC(=O)[C@H](Cc1ccccc1)NC(=O)CCc1ccccc1	12
CCCCCNC(=O)[C@H](Cc1ccc(OCC(=O)O)c(C(=O)O)c1)NC(=O)[C@H](Cc1ccccc1)NC(=O)Cc1ccc(OC)cc1	25
CCCCCNC(=O)[C@H](Cc1ccc(OC(C(=O)O)C(=O)O)cc1)NC(=O)[C@H](Cc1ccccc1)NS(=O)(=O)Cc1ccccc1	10

Biological target: T2, Tyrosine-protein phosphatase non-receptor type 1 (Homo sapiens, UniProt P18031)
T2 sequence (P18031 whole entry): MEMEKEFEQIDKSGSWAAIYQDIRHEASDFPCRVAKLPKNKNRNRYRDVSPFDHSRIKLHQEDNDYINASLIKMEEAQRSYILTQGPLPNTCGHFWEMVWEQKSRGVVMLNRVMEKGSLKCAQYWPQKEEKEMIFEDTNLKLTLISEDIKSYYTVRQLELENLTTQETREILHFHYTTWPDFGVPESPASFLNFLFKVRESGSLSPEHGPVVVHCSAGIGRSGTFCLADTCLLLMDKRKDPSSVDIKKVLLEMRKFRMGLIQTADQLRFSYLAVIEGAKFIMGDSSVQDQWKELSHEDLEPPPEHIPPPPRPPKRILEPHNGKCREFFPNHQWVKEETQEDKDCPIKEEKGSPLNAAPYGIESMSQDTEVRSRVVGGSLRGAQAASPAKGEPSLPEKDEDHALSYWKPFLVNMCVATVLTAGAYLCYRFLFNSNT
Assay: Inhibitory activity against human protein tyrosine phosphatase 1B (PTP1B)
Summary of the method: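 Ki against a C-terminally truncated, soluble recombinant human PTP1B. Initial rates of pNPP hydrolysis are measured, and the Ki is computed by the Cornish-Bowden direct linear method.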

Structure (SMILES)	Ki [nM]
CCCCCNC(=O)[C@H](Cc1ccc(OC(C(=O)O)C(=O)O)cc1)NC(=O)[C@H](C)NC(=O)OC(C)(C)C	14000
CCCCCNC(=O)[C@H](Cc1ccc(OCC(=O)O)c(C(=O)O)c1)NC(=O)[C@H](Cc1ccccc1)NC(=O)Cn1nnnc1S	700
CCCCCNC(=O)[C@H](Cc1ccc(OCC(=O)O)c(C(=O)O)c1)NC(=O)[C@H](Cc1ccccc1)NC(=O)CCc1ccccc1	1400
CCCCCNC(=O)[C@H](Cc1ccc(OCC(=O)O)c(C(=O)O)c1)NC(=O)[C@H](Cc1ccccc1)NC(=O)Cc1ccc(OC)cc1	670

Biological target: T3, Tyrosine-protein phosphatase non-receptor type 1 (Homo sapiens) (UniProt P18031)
T3 sequence (whole entry): T2 sequence (P18031 whole entry)
Assay: Inhibitory activity against human protein tyrosine phosphatase 1B (PTP1B) at a concentration of 1 uM
Summary of the method: as §1

Structure (SMILES)	inhibition [%]
CCCCCNC(=O)[C@H](Cc1ccc(OC(C(=O)O)C(=O)O)cc1)NC(=O)[C@H](C)NC(=O)OC(C)(C)C	7
CCCCCNC(=O)[C@H](Cc1ccc(OCC(=O)O)c(C(=O)O)c1)NC(=O)[C@H](Cc1ccccc1)NC(=O)Cn1nnnc1S	57
CCCCCNC(=O)[C@H](Cc1ccc(OCC(=O)O)c(C(=O)O)c1)NC(=O)[C@H](Cc1ccccc1)NC(=O)CCc1ccccc1	22
CCCCCCCCCCCCCCCCCC(=O)N[C@@H](Cc1ccccc1)C(=O)N[C@@H](Cc1ccc(OCC(=O)O)c(C(=O)O)c1)C(=O)NCCCCC	1
CCCCCNC(=O)[C@H](Cc1ccc(OCC(=O)O)c(C(=O)O)c1)NC(=O)[C@H](Cc1ccccc1)NC(=O)Cc1ccc(OC)cc1	46
CCCCCNC(=O)[C@H](Cc1ccc(OC(C(=O)O)C(=O)O)cc1)NC(=O)[C@H](Cc1ccccc1)NS(=O)(=O)Cc1ccccc1	4

Biological target: T3, Tyrosine-protein phosphatase non-receptor type 1 (Homo sapiens)
Assay: Inhibitory activity against human protein tyrosine phosphatase 1B (PTP1B) at a concentration of 100 uM
Summary of the method: as §1

Structure (SMILES)	inhibition [%]
CCCCCNC(=O)[C@H](Cc1ccc(OC(C(=O)O)C(=O)O)cc1)NC(=O)[C@H](C)NC(=O)OC(C)(C)C	83
CCCCCNC(=O)[C@H](Cc1ccc(OC(C(=O)O)C(=O)O)cc1)NC(=O)[C@H](Cc1ccccc1)NS(=O)(=O)Cc1ccccc1	62

Biological target: T3, Tyrosine-protein phosphatase non-receptor type 1 (Homo sapiens)
Assay: Inhibitory activity against human protein tyrosine phosphatase 1B (PTP1B) at a concentration of 10 uM
Summary of the method: as §1

Structure (SMILES)	inhibition [%]
CCCCCNC(=O)[C@H](Cc1ccc(OC(C(=O)O)C(=O)O)cc1)NC(=O)[C@H](C)NC(=O)OC(C)(C)C	36
CCCCCNC(=O)[C@H](Cc1ccc(OCC(=O)O)c(C(=O)O)c1)NC(=O)[C@H](Cc1ccccc1)NC(=O)Cn1nnnc1S	91
CCCCCNC(=O)[C@H](Cc1ccc(OCC(=O)O)c(C(=O)O)c1)NC(=O)[C@H](Cc1ccccc1)NC(=O)CCc1ccccc1	74
CCCCCCCCCCCCCCCCCC(=O)N[C@@H](Cc1ccccc1)C(=O)N[C@@H](Cc1ccc(OCC(=O)O)c(C(=O)O)c1)C(=O)NCCCCC	3
CCCCCNC(=O)[C@H](Cc1ccc(OCC(=O)O)c(C(=O)O)c1)NC(=O)[C@H](Cc1ccccc1)NC(=O)Cc1ccc(OC)cc1	87
CCCCCNC(=O)[C@H](Cc1ccc(OC(C(=O)O)C(=O)O)cc1)NC(=O)[C@H](Cc1ccccc1)NS(=O)(=O)Cc1ccccc1	16

Biological target: Tyrosine-protein phosphatase non-receptor type 11, SHP-2 (Homo sapiens) (UniProt Q06124)
Assay: Inhibitory activity against phosphatase (SHP-2) at a concentration of 100 uM

Structure (SMILES)	inhibition [%]
CCCCCCCCCCCCCCCCCC(=O)N[C@@H](Cc1ccccc1)C(=O)N[C@@H](Cc1ccc(OCC(=O)O)c(C(=O)O)c1)C(=O)NCCCCC	54
